Bioassay records deposited in PubChem BioAssay by The Scripps Research Institute Molecular Screening Center.
Sampled rows, rich in hits. Any-hit rate of the full collection: about 2.6%.
TCR-CD3 inh: inhibitors of human TCR-CD3 interaction, primary screen, biochemical, fluorescence, TAMRA-labeled TCR probe. T-cell receptor (TCR). inhibition, % at 9.4 µM. 360,000 compounds, 0.37% hits; in the data active = inhibition above about 19%;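 note: recombinant mutant TCR 2C K166C tagged with TAMRA read by polarization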
SIAE inh: human SIAE inhibitors, primary screen, biochemical, fluorescence polarization, FP-Rh probe, 1536-well HTS | SIAE FP-Rh probe binding | inhibition, % at 9.66 µM | 370,000 compounds, 0.69% hits | AID 1053197, 2014;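 active = inhibition above a cutoff: mean of compounds within the control limits plus 3 SD of those, cut at about 17% in these data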
PRMT1 FP inh: PRMT1 methyltransferase inhibitors, primary screen, biochemical, fluorescence polarization. 370,000 compounds, 1.3% hits. recombinant PRMT1, activity-based probe fluorescence polarization. inhibition, % at 2.79 µM. AID 652257, 2013;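 active = inhibition above about 21% made by adding two undisclosed values, limit read from the data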
HTRA1 inh: HTRA1 serine protease inhibitors, primary screen, biochemical, fluorescence polarization, HTS. recombinant HTRA1, FP-rhodamine activity-based probe. AID 504803, 2011. 340,000 compounds, 0.5% hits. Q92743. inhibition, % at 5.96 µM; in the data active = inhibition above about 36%
Target sequence (Q92743 whole entry, looked up): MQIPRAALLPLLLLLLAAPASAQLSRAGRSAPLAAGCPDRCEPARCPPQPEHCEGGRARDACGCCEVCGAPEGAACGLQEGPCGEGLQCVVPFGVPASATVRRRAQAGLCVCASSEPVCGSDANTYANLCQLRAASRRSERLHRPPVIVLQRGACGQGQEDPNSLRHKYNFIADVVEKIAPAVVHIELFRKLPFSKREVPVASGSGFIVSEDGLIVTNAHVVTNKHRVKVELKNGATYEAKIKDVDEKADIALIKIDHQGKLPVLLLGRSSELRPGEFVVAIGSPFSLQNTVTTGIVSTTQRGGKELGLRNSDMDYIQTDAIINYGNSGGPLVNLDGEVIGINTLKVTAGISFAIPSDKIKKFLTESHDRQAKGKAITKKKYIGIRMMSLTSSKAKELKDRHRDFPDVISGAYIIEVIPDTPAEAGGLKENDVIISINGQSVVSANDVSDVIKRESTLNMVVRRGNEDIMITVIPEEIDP
ABHD4 inh: ABHD4 inhibitors, primary screen, biochemical, fluorescence polarization, mouse; 370,000 compounds, 0.54% hits; inhibition, % at 8.92 µM; purified mABHD4, FP-Rh probe fluorescence polarization; (Lyso)-N-acylphosphatidylethanolamine lipase (Mus musculus), Q8VD66;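 active = inhibition exceeding the mean over every tested compound plus 3 SD, cut at about 30% in these data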
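Assay system: mABHD4 protein; medium: HEPES pH 7.0, NaCl, Pluronic buffer; dosing: 8.92 µM, single dose; schedule: 45 min + 60 min at 25 °C; signal: FP readout, ex 525 nm / em 598 nm; read-out: normalized percent inhibition of probe labeling; repeats: single replicate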
Large screens that a line does not name were inactive.

O=C(Nc1nc(=O)c2ccccc2s1)c1ccccc1	PRMT1 FP inh 75
CN(C)c1ccc(N=Cc2ccco2)cc1	HTRA1 inh 54.6 (no result: TCR-CD3 inh, SIAE inh, PRMT1 FP inh, ABHD4 inh)
CCCN1CCS(=O)(=O)N(Cc2cn(Cc3ccc(C)cc3)nn2)C(C(=O)OC)C1 (stereo not given)	none (no result: TCR-CD3 inh, HTRA1 inh)
C/C(=N/NC(=O)CSc1nnc(-c2ccccc2)n1-c1ccc(Cl)cc1)c1cccc(O)c1	none (no result: TCR-CD3 inh, HTRA1 inh)
c1ccc(C2=NNC(=NC3CC3)SC2)cc1	PRMT1 FP inh 65
S=c1nc(-c2sccc2OCc2ccc(Cl)cc2Cl)[nH][nH]1	PRMT1 FP inh 25
O=C(Cc1c[nH]c2ccccc12)Nc1ccc(Nc2cccnc2)c(-c2cccc(Cl)c2)c1	none (no result: HTRA1 inh)
Cc1ccc(CNc2ccc3c(c2)OCO3)cc1	HTRA1 inh 49 (no result: TCR-CD3 inh, SIAE inh, PRMT1 FP inh, ABHD4 inh)
CN(C)CCNc1ccc2nnn3c4ccc(O)cc4c(=O)c1c23	none
Cc1nc(C)c(C(=O)Nc2nc3c(C)cccc3s2)o1	none
CN(Cc1ccccc1)S(=O)(=O)c1cccc(C(=O)OCc2ccc(C(F)(F)F)cc2)c1	none (no result: TCR-CD3 inh, HTRA1 inh)
COc1ccc(C(=O)N2CCN(c3cccc(Cl)c3)CC2)cc1S(=O)(=O)NC1CC1	PRMT1 FP inh 24
N#C[C@@H]1N[C@H](CO)[C@@H]1c1ccccc1	none (no result: TCR-CD3 inh, HTRA1 inh)
O=[N+]([O-])c1ccccc1-c1ccc(CN2CCN(c3ccccc3)CC2)o1	PRMT1 FP inh 23
CCOc1ccccc1NC(=O)C(NCCc1ccc(OC)cc1)c1ccccc1 (stereo not given)	PRMT1 FP inh 21
COC(=O)/C(C#N)=C/c1c(N2CCN(c3cccc(Cl)c3)CC2)nc2c(C)cccn2c1=O	none
CSc1ccc(/C=N/n2c(COc3ccccc3)n[nH]c2=S)cc1	PRMT1 FP inh 21.7
CCCC(=O)Nc1sc(Cc2ccccc2)c(C)c1C(N)=O	PRMT1 FP inh 23
C[C@@H]1CCN(C2CC2)S(=O)(=O)c2c(cccc2N2CCC[C@@H]2CO)O1	none (no result: TCR-CD3 inh, HTRA1 inh)
Cc1ccc(-c2cc3nc(-c4ccccc4)cc(N4CCC5(CC4)OCCO5)n3n2)cc1	none
C=CCN1C(=O)[C@@H](CC(=O)NCCCCc2ccccc2)[C@]2(C(=O)OC)CCCCC=C12	none (no result: TCR-CD3 inh, HTRA1 inh)
CSc1nsc(SCC(=O)Nc2c(C)n(C)n(-c3ccccc3)c2=O)n1	PRMT1 FP inh 21.5
COc1cccc(C2C(C(N)=O)=C(C)Nc3nc(CCCO)nn32)c1OC (stereo not given)	none
O=C(/C=C/c1ccc(F)cc1)c1cc(Br)ccc1O	none
CCOC(=O)c1ccc(N2C(=O)CC(NC3CCN(C(=O)c4ccc(F)cc4)CC3)C2=O)cc1 (stereo not given)	none
c1ccc(OCCNc2ccn3nc(-c4ccco4)cc3n2)cc1	PRMT1 FP inh 21 (no result: HTRA1 inh)
Cc1cccc(CNC(=O)NC2CCCCN(Cc3cccc(Cl)c3)C2=O)c1 (stereo not given)	none (no result: TCR-CD3 inh, HTRA1 inh)
O=C(CSC1=NS(=O)(=O)c2ccccc21)Nc1ccccc1	PRMT1 FP inh 62.7
Cc1ccc(O)c(NC2=C(Cl)C(=O)N(Cc3ccccc3)C2=O)c1	PRMT1 FP inh 24.2
CCCCOC(=O)c1ccc(NC(=O)Nc2ccc(OC)c(OC)c2)cc1	SIAE inh 20
Cc1ccc(NC2=C/C(=N\S(=O)(=O)c3cccs3)c3ccccc3C2=O)c(C)c1	HTRA1 inh 53.4 (no result: TCR-CD3 inh, SIAE inh, PRMT1 FP inh, ABHD4 inh)
Cc1ccccc1C(=O)NC1CCCCN(C(C)C)C1=O (stereo not given)	none (no result: TCR-CD3 inh, HTRA1 inh)
CCCCOCC1CN(CCCC)S(=O)(=O)c2c(cccc2Sc2ccc(SC)cc2)O1 (stereo not given)	none (no result: HTRA1 inh)
CCC(C)(C)n1nnnc1C(c1cc2cc(C)ccc2[nH]c1=O)N1CCCC1 (stereo not given)	PRMT1 FP inh 22.4
COC(=O)[C@]12C[C@H](CC(=O)NCc3ccc(OC)c(OC)c3)C(=O)N(Cc3ccco3)C1=C[C@H](COCc1ccccc1)O[C@@H]2C	none (no result: TCR-CD3 inh, HTRA1 inh)
COc1ccc(Cn2ccc3ccc(-c4ccc5ccn(Cc6ccccc6F)c5c4)cc32)cc1	none (no result: TCR-CD3 inh, HTRA1 inh)
Nc1cc(=O)[nH]c(SCC(=O)Nc2cc(S(=O)(=O)N3CCCCCC3)ccc2Cl)n1	PRMT1 FP inh 23
CC(C)CN1C(=O)C[C@@]2(C(=O)N(C)c3ccc(NS(=O)(=O)c4ccc(F)cc4)cc32)C1c1ccccc1 (stereo not given in full)	none (no result: TCR-CD3 inh, HTRA1 inh)
CS(=O)(=O)N[C@@H]1C[C@@H]2O[C@H](CO)CC[C@@H]2O[C@@H]1CCc1ccc(/C=C/c2ccccc2)cc1	none (no result: TCR-CD3 inh, HTRA1 inh)
Cc1cccc(C(=O)NNC(=O)c2c(O)c3ccccc3n(C)c2=O)c1	none
CC(C)C(C)(C#N)NC(=O)CSc1nc2scc(-c3ccco3)c2c(=O)n1-c1ccccc1 (stereo not given)	PRMT1 FP inh 22
Cc1ccc(S(=O)(=O)Nn2c(O)c(C=C3N=c4ccccc4=N3)sc2=S)cc1	PRMT1 FP inh 25
Oc1ccc(N=C/C=C/c2cccc(Br)c2)cc1-c1nc2ccccc2s1	HTRA1 inh 44 (no result: TCR-CD3 inh, SIAE inh, PRMT1 FP inh, ABHD4 inh)
COCCCNC(=O)C[C@H]1C[C@@]2(C(=O)OC)C(=C[C@H](C(C)C)O[C@@H]2C2CC2)N(CCc2ccc(OC)c(OC)c2)C1=O	none (no result: TCR-CD3 inh, HTRA1 inh)
C=C1C(=O)[C@]23C[C@H]1CC[C@H]2[C@]1(C)CCC[C@@](C)(C(=O)OC)[C@H]1C[C@@H]3O	PRMT1 FP inh 24 (no result: TCR-CD3 inh, HTRA1 inh)
CCC1CCCCN1S(=O)(=O)c1ccc(NC(=O)c2ccncc2)cc1 (stereo not given)	none
C=CCn1c(O)c(CN2CCCCC2)c(C)c(C#N)c1=O	PRMT1 FP inh 22
Cc1ccc(S(=O)(=O)c2nc(-c3ccco3)oc2SCC(N)=O)cc1	PRMT1 FP inh 21.4
Cc1cc(C)n(CCc2nc(-c3cc4ccccc4o3)cs2)n1	none
COc1cccc2c1-c1c(O)cccc1C2=O	none
CC[n+]1c(C)sc2cc(OC)ccc21	PRMT1 FP inh 54
COc1cc(/C=C2/S/C(=N/S(=O)(=O)c3ccccc3)NC2=O)c([N+](=O)[O-])cc1OC	PRMT1 FP inh 33
CCOc1ccc2c(O)csc2c1	PRMT1 FP inh 41
COc1ccccc1-n1c(=S)[nH]c2c(sc(=S)n2-c2ccccc2)c1=O	PRMT1 FP inh 83
COc1cccc(N(C(=O)c2ccco2)C(C(=O)NC2CCCC2)c2ccc(N(C)C)cc2)c1 (stereo not given)	none
Cc1sc2ccc3sccc3c2[n+]1C	PRMT1 FP inh 77
O=C(CCO)c1ccc(O)cc1	TCR-CD3 inh 27
COc1ccc2c(c1)CN1CN(C3CCCC3)S(=O)(=O)CC21 (stereo not given)	none (no result: TCR-CD3 inh, HTRA1 inh)
Cc1ccc(C(=O)NCCc2sc(C)nc2C)cc1	PRMT1 FP inh 23.4
O=C1C(Cl)=C(Nc2ccccc2O)C(=O)N1c1ccccc1	PRMT1 FP inh 21.8
CCCCOc1ccc(-c2nc(=S)[nH][nH]2)cc1	PRMT1 FP inh 22.2
COC(=O)CCC(=O)Nc1sc(Cc2ccccc2)c(C)c1C(N)=O	PRMT1 FP inh 24
N#C/C(=C(/O)CCl)c1nc2c(s1)CCc1ccccc1-2	PRMT1 FP inh 33, ABHD4 inh 32
S=c1[nH]nc(Cc2ccc(Br)cc2)n1/N=C/c1ccc(Cl)cc1	PRMT1 FP inh 22
Cc1ccc(C(=O)COC(=O)c2cnccn2)cc1	none
COc1cc([N+](=O)[O-])cc(/C=C2/SC(=S)N(Cc3ccccc3)C2=O)c1O	PRMT1 FP inh 21
O=C1CC(c2ccco2)CC(O)=C1C=Nc1cc(Cl)ccc1O (stereo not given)	none
COC(=O)[C@H](CC(C)C)N1Cc2nnn(Cc3ccccc3)c2-c2cc(F)ccc2S1(=O)=O	none (no result: TCR-CD3 inh, HTRA1 inh)
Cc1ccc2nc(N3C(=O)C(O)=C(C(=O)c4ccc(C)o4)C3c3ccco3)sc2c1 (stereo not given)	none
